Converted amounts (≈) assume the structure as drawn.
Legend:
HBV genotype D = assay: Antiviral activity against HBV genotype D infected in human HepG2.2.15 cells assessed as inhibition of viral DNA level treated twice for 3 days measured after 6 days by real time PCR; format: functional, organism-based; conditions: Hepatitis B virus
[1] = Kinetic solubility of the compound at pH 7.4 after 4 hrs by UPLC-UV analysis; format: physicochemical; conditions: buffer, read-out: Kinetic_solubility
Hepatitis B virus [2] = assay: Antiviral activity against Hepatitis B virus infected in human HepG2.117 cells assessed as inhibition of viral DNA level after 3 days by real time PCR; format: functional, organism-based; conditions: HepG2.117, 72 h
[3] = Drug metabolism in mouse liver microsomes at 1 uM after 15 mins by LC-MS/MS analysis; format: ADME, microsome; conditions: read-out: Drug metabolism
How it was run: (§1)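 Compound incubated 15 min with human or mouse liver microsomes; stability expressed as percent turnover (metabolised) at 15 min.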

[4] = Drug metabolism in human liver microsomes at 1 uM after 15 mins by LC-MS/MS analysis; format: ADME, microsome; conditions: read-out: Drug metabolism; how it was run: as §1
[5] = Cytotoxicity against human HepG2 cells after 4 days by resazurin assay; format: cell-based
Hepatitis B virus [6] = assay: Induction of HBV capsid core protein CP149 aggregation assessed as ratio between area under the curve for observed amount of core dimer and area under the curve for aggregated core protein at 20 uM after 24 hrs by size exclusion chromatographic analysis
How it was run: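 Recombinant HBV core assembly domain (aa 1–149, Cp149) was incubated with compound at 20 µM for 24 h, with a no-compound control run in parallel. Size exclusion chromatography gave the ratio of Cp149 dimer AUC to aggregated Cp149 AUC.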

SMILES	EC50 (HBV genotype D) [µM]	solubility kinetic at 4 h [1] [µM]	EC50 (Hepatitis B virus [2]) [µM]	metabolised at 0.25 h, 1 µM [3] [%]	metabolised at 0.25 h, 1 µM [4] [%]	CC50 at 96 h [5] [µM]	Ratio (Hepatitis B virus [6])
O=C(Nc1cccc(S(=O)(=O)NC2CCCCC2)c1)c1ccc(F)cc1	8	22 (≈ 8.28 µg/mL)	> 25	100	91	> 25	
O=C(Nc1cccc(S(=O)(=O)NC2CCCCC2)c1)c1ccccc1	9.6	10 (≈ 3.58 µg/mL)	> 25	100	99	> 25	7
Cc1ccc(NC(=O)c2cccc(S(=O)(=O)NC3CCCC3)c2)cc1F	1.99	12 (≈ 4.52 µg/mL)	15.3	99	67	> 25	
O=C(Nc1ccc(F)cc1)c1cccc(S(=O)(=O)NC2COC2)c1	2.1	> 100	3.05	21	14	> 100	0.8
CN(C1CCCC1)S(=O)(=O)c1cccc(C(=O)Nc2ccc(F)cc2)c1	2.6	19 (≈ 7.15 µg/mL)	11.1	100	98	23.8	
O=C(Nc1ccc(F)cc1)c1cccc(S(=O)(=O)N2CCCCC2)c1	4.5	9 (≈ 3.26 µg/mL)	2.7	99	65	70.4	0.4
CC1(NS(=O)(=O)c2cccc(C(=O)Nc3ccc(F)cc3)c2)COC1	0.96	> 100	0.93	29	3	> 100	0.5
O=C(Nc1ccc(F)cc1)c1cccc(S(=O)(=O)N2CCOCC2)c1	8.49	> 100	11	69	27	> 100	0.6
O=C(Nc1ccc(F)cc1)c1cccc(S(=O)(=O)NC2CCOCC2)c1	0.93	> 100	1.67	48	14	> 100	
O=C(Nc1ccc(F)cc1)c1cccc(NC(=O)C2CCCCC2)c1	62.2	7 (≈ 2.38 µg/mL)	> 25	87	55	57.7	7.2
CN1CCC(NS(=O)(=O)c2cccc(C(=O)Nc3ccc(F)cc3)c2)CC1	5.3	94 (≈ 36.8 µg/mL)	16	13	10	> 100	4.2
O=C(Nc1ccc(F)cc1)c1cccc(S(=O)(=O)N[C@H]2CCOC2)c1	0.54	> 100	1.36	29	32	> 100	
O=C(Nc1ccc(F)cc1)c1cc(S(=O)(=O)NC2CCCC2)ccc1F	0.36	82 (≈ 31.2 µg/mL)	0.66	77	36	> 25	
CC(=O)N1CCC(NS(=O)(=O)c2cccc(C(=O)Nc3ccc(F)cc3)c2)CC1	6.77	> 100	4.68	23	0	> 100	2.9
O=C(Nc1cccc(F)c1)c1cccc(S(=O)(=O)NC2CCCC2)c1	0.27	57 (≈ 20.7 µg/mL)	0.43	100	88	> 25	
O=S(=O)(NC1CCCCC1)c1ccc(F)c(-c2ncc(-c3ccccc3)[nH]2)c1	1.7	3 (≈ 1.2 µg/mL)	23.3	99	75	19.2	10.2
O=C(NCc1ccccc1)c1cc(S(=O)(=O)NC2CCCCC2)ccc1F	> 100	29 (≈ 11.3 µg/mL)			74	93.9	8.4
CN(C)S(=O)(=O)c1cccc(C(=O)Nc2ccc(F)cc2)c1	5.02	43 (≈ 13.9 µg/mL)	2.99	89	50	> 100	1.4
CCC(CC)NS(=O)(=O)c1cccc(C(=O)Nc2ccc(F)cc2)c1	0.75	15 (≈ 5.47 µg/mL)	3.63	99	53	40.3	
O=C(Nc1ccc(F)cc1)c1cccc(NS(=O)(=O)C2CCCC2)c1	1.2	92 (≈ 33.3 µg/mL)	1.2	93	4	> 50	
O=C(Nc1ccc(F)cc1)c1cccc(S(=O)(=O)NC2CCCC2)c1	0.47	83 (≈ 30.1 µg/mL)	0.6	91	50	32.7	
O=C(NC1CCCCC1)c1cc(S(=O)(=O)NC2CCCCC2)ccc1F	28.8		> 25			> 25	
CC[C@H](C)NS(=O)(=O)c1cccc(C(=O)Nc2ccc(F)cc2)c1	0.75	92 (≈ 32.2 µg/mL)	8.63	82	18	39.6	
CC(C)NS(=O)(=O)c1cccc(C(=O)Nc2ccc(F)cc2)c1	0.74	> 100	0.96	61	16	57.5	
O=C(Nc1ccc(F)cc1)c1cccc(S(=O)(=O)NC2CCCCC2)c1		43 (≈ 16.2 µg/mL)	0.58	93	69	> 25	0.2
CC[C@@H](C)NS(=O)(=O)c1cccc(C(=O)Nc2ccc(F)cc2)c1	0.34	59 (≈ 20.7 µg/mL)	0.89	88	21	46	
O=C(Nc1ccc(F)cc1)c1cccc(S(=O)(=O)N2CCCC2)c1	4.53	48 (≈ 16.7 µg/mL)	3.03	96	44	96.9	
O=C(Nc1ccc(F)cc1)c1cccc(S(=O)(=O)NC2CCC2)c1	0.83	84 (≈ 29.3 µg/mL)	0.9	99	51	57.7	
O=C(Nc1ccc(F)cc1)c1cccc(S(=O)(=O)N[C@@H]2CCOC2)c1	1.18	> 100	2.03	24	21	> 100	

From ChEMBL document CHEMBL4138314, “Synthesis and Evaluation of N-Phenyl-3-sulfamoyl-benzamide Derivatives as Capsid Assembly Modulators Inhibiting Hepatitis B Virus (HBV)” (J Med Chem, 2018)
